# ChEMBL document CHEMBL5303300, “EUbOPEN Chemogenomics Library - Multiplex” (2023)
# Values joined by “and” are separate entries in the source; they are usually repeats but may differ in a detail not shown here. Equal entries are not always repeated.
# System: HEK-293T
# Assay: Multiplex assay against HEK293T
# Assay type: toxicity, cell-based
# Conditions: human, number of replicates 2
# How it was run: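 Tubulin, mitochondrial-mass and membrane-permeability phenotypes are per cents of healthy-nucleus cells. Cells were gated by CellPathfinder machine learning into Hoechst high-intensity objects or normal cells, normal cells into healthy, pyknosed or fragmented nuclei, and pyknosed cells into mitotic or apoptotic. Before that, live cells stained at seeding with Hoechst33342, BioTracker Green Microtubule Cytoskeleton Dye, MitoTracker Red and Annexin V Alexa Fluor 680 were imaged on a CQ1 microscope at 37°C and 5% CO2 after compound addition.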
# [1] = 12 h, 1 µM, compound concentration 1 uM
# [2] = 12 h, 10 µM, compound concentration 10 uM
# [3] = 24 h, 1 µM, compound concentration 1 uM
# [4] = 24 h, 10 µM, compound concentration 10 uM
# [5] = 48 h, 1 µM, compound concentration 1 uM
# [6] = 48 h, 10 µM, compound concentration 10 uM
structure (smiles),measurement,setting,value
Cc1cn(CCN2CCN(c3ccccc3-c3cc(C#N)cc(C(=O)NCCCN4CCCC4)c3)CC2)c2ccccc12,Population Apoptotic (%),[1],34% and 44%
same,Population Fragmented Nuclei (%),[1],3%
same,Population Healthy Nuclei (%),[1],82% and 84%
same,Population Hoechst High Intensity Objects (%),[1],7% and 6%
same,Population Membrane Permeable-Phenotype (%),[1],3% and 4%
same,Population Mitochondria Different-Phenotype (%),[1],26% and 20%
same,Population Mitotic Cells (%),[1],65% and 55%
same,Population Normal (%),[1],92% and 93%
same,Population Pyknosed Nuclei (%),[1],13% and 12%
same,Population Tubulin-Different-Phenotype (%),[1],72% and 71%
same,Total Cell Count,[1],634 and 574
same,Population Apoptotic (%),[2],70% and 65%
same,Population Fragmented Nuclei (%),[2],2%
same,Population Healthy Nuclei (%),[2],81% and 78%
same,Population Hoechst High Intensity Objects (%),[2],5%
same,Population Membrane Permeable-Phenotype (%),[2],2% and 1%
same,Population Mitochondria Different-Phenotype (%),[2],71% and 72%
same,Population Mitotic Cells (%),[2],30% and 34%
same,Population Normal (%),[2],94%
same,Population Pyknosed Nuclei (%),[2],16% and 18%
same,Population Tubulin-Different-Phenotype (%),[2],97% and 94%
same,Total Cell Count,[2],511 and 463
same,Population Apoptotic (%),[3],46% and 42%
same,Population Fragmented Nuclei (%),[3],5% and 3%
same,Population Healthy Nuclei (%),[3],86% and 89%
same,Population Hoechst High Intensity Objects (%),[3],8%
same,Population Membrane Permeable-Phenotype (%),[3],3%
same,Population Mitochondria Different-Phenotype (%),[3],12%
same,Population Mitotic Cells (%),[3],53% and 57%
same,Population Normal (%),[3],91%
same,Population Pyknosed Nuclei (%),[3],7% and 6%
same,Population Tubulin-Different-Phenotype (%),[3],57% and 51%
same,Total Cell Count,[3],1111 and 826
same,Population Apoptotic (%),[4],77% and 76%
same,Population Fragmented Nuclei (%),[4],1% and 3%
same,Population Healthy Nuclei (%),[4],85% and 79%
same,Population Hoechst High Intensity Objects (%),[4],9% and 4%
same,Population Membrane Permeable-Phenotype (%),[4],1% and 2%
same,Population Mitochondria Different-Phenotype (%),[4],88% and 81%
same,Population Mitotic Cells (%),[4],22% and 23%
same,Population Normal (%),[4],90% and 95%
same,Population Pyknosed Nuclei (%),[4],12% and 16%
same,Population Tubulin-Different-Phenotype (%),[4],97% and 95%
same,Total Cell Count,[4],524 and 487
same,Population Apoptotic (%),[5],16% and 21%
same,Population Fragmented Nuclei (%),[5],14% and 8%
same,Population Healthy Nuclei (%),[5],82% and 87%
same,Population Hoechst High Intensity Objects (%),[5],10% and 8%
same,Population Membrane Permeable-Phenotype (%),[5],5% and 3%
same,Population Mitochondria Different-Phenotype (%),[5],1% and 4%
same,Population Mitotic Cells (%),[5],83% and 78%
same,Population Normal (%),[5],89% and 91%
same,Population Pyknosed Nuclei (%),[5],3% and 4%
same,Population Tubulin-Different-Phenotype (%),[5],27% and 31%
same,Total Cell Count,[5],2524 and 1476
same,Population Apoptotic (%),[6],65% and 73%
same,Population Fragmented Nuclei (%),[6],6% and 8%
same,Population Healthy Nuclei (%),[6],82% and 77%
same,Population Hoechst High Intensity Objects (%),[6],7% and 11%
same,Population Membrane Permeable-Phenotype (%),[6],3% and 1%
same,Population Mitochondria Different-Phenotype (%),[6],57% and 66%
same,Population Mitotic Cells (%),[6],34% and 26%
same,Population Normal (%),[6],92% and 88%
same,Population Pyknosed Nuclei (%),[6],10% and 14%
same,Population Tubulin-Different-Phenotype (%),[6],90% and 93%
same,Total Cell Count,[6],709 and 587
O=C1Nc2ccc(C(=O)c3ccco3)cc2C1=Cc1cc(Cl)c(O)c(Cl)c1 [GW406108X],Population Apoptotic (%),[1],52% and 54%
same,Population Fragmented Nuclei (%),[1],4% and 3%
same,Population Healthy Nuclei (%),[1],83% and 81%
same,Population Hoechst High Intensity Objects (%),[1],9%
same,Population Membrane Permeable-Phenotype (%),[1],2% and 1%
same,Population Mitochondria Different-Phenotype (%),[1],18% and 17%
same,Population Mitotic Cells (%),[1],47% and 45%
same,Population Normal (%),[1],90%
same,Population Pyknosed Nuclei (%),[1],11% and 14%
same,Population Tubulin-Different-Phenotype (%),[1],49% and 42%
same,Total Cell Count,[1],695 and 619
same,Population Apoptotic (%),[2],53% and 61%
same,Population Fragmented Nuclei (%),[2],4% and 3%
same,Population Healthy Nuclei (%),[2],82% and 85%
same,Population Hoechst High Intensity Objects (%),[2],7% and 9%
same,Population Membrane Permeable-Phenotype (%),[2],2% and 1%
same,Population Mitochondria Different-Phenotype (%),[2],19%
same,Population Mitotic Cells (%),[2],46% and 38%
same,Population Normal (%),[2],92% and 90%
same,Population Pyknosed Nuclei (%),[2],13% and 10%
same,Population Tubulin-Different-Phenotype (%),[2],67%
same,Total Cell Count,[2],686 and 661
same,Population Apoptotic (%),[3],55% and 53%
same,Population Fragmented Nuclei (%),[3],7%
same,Population Healthy Nuclei (%),[3],85% and 82%
same,Population Hoechst High Intensity Objects (%),[3],9%
same,Population Membrane Permeable-Phenotype (%),[3],2% and 1%
same,Population Mitochondria Different-Phenotype (%),[3],4% and 5%
same,Population Mitotic Cells (%),[3],44% and 46%
same,Population Normal (%),[3],90%
same,Population Pyknosed Nuclei (%),[3],7% and 9%
same,Population Tubulin-Different-Phenotype (%),[3],26% and 25%
same,Total Cell Count,[3],1089 and 967
same,Population Apoptotic (%),[4],46% and 59%
same,Population Fragmented Nuclei (%),[4],7% and 6%
same,Population Healthy Nuclei (%),[4],85% and 81%
same,Population Hoechst High Intensity Objects (%),[4],11% and 13%
same,Population Membrane Permeable-Phenotype (%),[4],3% and 2%
same,Population Mitochondria Different-Phenotype (%),[4],10% and 15%
same,Population Mitotic Cells (%),[4],53% and 40%
same,Population Normal (%),[4],88% and 86%
same,Population Pyknosed Nuclei (%),[4],7% and 11%
same,Population Tubulin-Different-Phenotype (%),[4],53%
same,Total Cell Count,[4],904 and 698
same,Population Apoptotic (%),[5],9% and 25%
same,Population Fragmented Nuclei (%),[5],15% and 13%
same,Population Healthy Nuclei (%),[5],81% and 82%
same,Population Hoechst High Intensity Objects (%),[5],10% and 11%
same,Population Membrane Permeable-Phenotype (%),[5],5% and 2%
same,Population Mitochondria Different-Phenotype (%),[5],0%
same,Population Mitotic Cells (%),[5],90% and 74%
same,Population Normal (%),[5],89% and 88%
same,Population Pyknosed Nuclei (%),[5],2% and 3%
same,Population Tubulin-Different-Phenotype (%),[5],13% and 12%
same,Total Cell Count,[5],2778 and 2175
same,Population Apoptotic (%),[6],34% and 50%
same,Population Fragmented Nuclei (%),[6],18% and 14%
same,Population Healthy Nuclei (%),[6],78% and 80%
same,Population Hoechst High Intensity Objects (%),[6],15% and 20%
same,Population Membrane Permeable-Phenotype (%),[6],4% and 1%
same,Population Mitochondria Different-Phenotype (%),[6],1% and 3%
same,Population Mitotic Cells (%),[6],65% and 50%
same,Population Normal (%),[6],84% and 79%
same,Population Pyknosed Nuclei (%),[6],3% and 5%
same,Population Tubulin-Different-Phenotype (%),[6],22% and 30%
same,Total Cell Count,[6],1684 and 1056
